According to ChEMBL document CHEMBL4513216, “Probing the Open Global Health Chemical Diversity Library for Multistage-Active Starting Points for Next-Generation Antimalarials” (ACS Infect Dis, 2020):

Assay: Toxicity liver stage against HepG2, at 10uM
Assay type: cell-based
Parameters: test concentration 10 uM, cell line HepG2-A16-CD81EGFP
Conditions: human, HepG2-A16-CD81EGFP cells; read-out: INHIBITION
Procedure, shortened: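 Uninfected HepG2-A16-CD81EGFP cells, 3 × 10^3 per well, 1536-well, plated on prespotted compound at 10 μM final, parasite-free screening media added to match infected plates; puromycin 10 μM positive, DMSO 0.5% negative; run in parallel with 48 h PbLuc assay at 37 °C, 5% CO2; viability by CellTiter-Glo luminescence, normalized to controls.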

Compound | cytotoxicity at 10 µM [%]
O=C(CCNC(=O)c1ccc(Cl)cc1)NCc1nc(C2CC2)no1 | 0.648
COc1ccc(-c2cc(C[C@@H]3C[C@H](N(C)C)C3(C)C)no2)cc1 | -1.3
O=C(NC[C@@H]1CCCO1)c1cccnc1N1CCCC1c1ccccn1 (some centres undefined) | -1.08
Cc1nn(-c2ncnc3[nH]cnc23)c2c1C(C(C)C)CC(=O)N2 (centres undefined) | 10.8
COC(=O)CNC(=O)c1cn(-c2ccccn2)c(=O)c2ccccc12 | 0.0537
O=C(NCCc1nccs1)[C@H](c1ccccc1)n1cnnn1 | -0.607
CSCC(C)(O)CNC(=O)c1cc(Cl)ccc1Cl (centres undefined) | 9.88
CCOCC(=O)N1C[C@H]2CN(CC3CC3)C(=O)[C@H]2C1 | 3.94
CC(C)NC(=O)N1CCCC2(CCN(c3ccccc3)C2=O)C1 (centres undefined) | -2.22
CN(C)CCO[C@H]1CN(C(=O)c2ccc3c(c2)OCO3)[C@@H]2COC[C@H]12 | -151
O=C(c1ccoc1)N1C[C@H]2CC[C@@]3(N=C(c4ccccc4)NC3=O)[C@H]2C1 | 6.79
COCCNC(=O)CSCc1nc(O)c2cc(C(C)C)sc2n1 | -3.46
CCOC(=O)CC(c1ccc(OC)c(OC)c1)c1c(O)n[nH]c1C (centres undefined) | 1.64
Cc1cc(C)c2c(c1)C1(CC(=O)Nc3c1cnn3C(C)C)C(=O)N2 (centres undefined) | -2.51
COC(=O)CNC(=O)CSCc1nc(O)c2cc(C(C)C)sc2n1 | 7.72
Cn1cc(CN2CC[C@@H]3O[C@H](C(=O)N4CCOCC4)C[C@@H]32)cn1 | -8.08
O=C(N[C@@H]1CN(Cc2ccc3c(c2)OCO3)[C@@H]2CCCO[C@@H]21)C1CC1 | 2.06
COCC1CC2(CCN(C(=O)c3ccc(OC)c(Cl)c3)CC2)CO1 (centres undefined) | 15.4
Cc1cc(-c2ccc(=O)n(CCNC(=O)C3CC3)n2)c(C)o1 | -10.2
CC(=O)N1CCOCC(Cc2ccc3c(ccn3C)c2)C1 (centres undefined) | 4.3
Cc1ncc(-c2ccncc2)c(C2CCN(C(=O)c3ccco3)CC2)n1 | 4
CC1(C(=O)N2CCN(C3CCCC3)CC2)CNCCO1 (centres undefined) | 6.26

Compound | cytotoxicity at 10 µM [%]
COC(=O)c1c(C(F)(F)F)cnc(OC)c1Cl | 7.03
CC(C1CC1)N(C(=O)CNc1ccc(C#N)cc1)C1CC1 (centres undefined) | -5.28
O=C(NCc1ccnc(OCC(F)(F)F)c1)NCC1CCCO1 (centres undefined) | -4.05
Cc1noc(CN(CCO)Cc2cc(Br)ccc2F)n1 | 2.2
Cc1ccc(C2CN(CCCS(=O)(=O)C(C)C)CCO2)c(C)c1 (centres undefined) | -2.36
OC(CNCCc1nnc2ccccn12)c1ccc2c(c1)OCO2 (centres undefined) | 4.06
O=S1(=O)CCC(c2nnc(-c3cnc4onc(C5CCCC5)c4c3)o2)C1 (centres undefined) | 1.84
Cc1csc(C(C)(C)NCCCS(C)(=O)=O)n1 | 6.11
COCCCN1Cc2cccc(NC(=O)C(C)(C)C)c2C1 | 2.06
CC(C)CCc1noc(CN2CCCC(CNS(N)(=O)=O)C2)n1 (centres undefined) | 2.48
CCC(C)NC(=O)Nc1cccc(OCCCC#N)c1 (centres undefined) | -2.01
NC(=O)C(NC(=O)COCCc1ccccc1)c1ccccc1F (centres undefined) | -11
O=C(NCCN1CCOCC1)NCc1ccccc1-n1cccn1 | -6.32
Cn1cc(C(=O)CC2CCCN2C(=O)c2ccc3[nH]ncc3c2)cn1 (centres undefined) | -2.53
CN(C)C(C(=O)NCC1(O)CCCCC1)c1c(F)cccc1F (centres undefined) | -5.52
O=S(=O)(c1c(F)cccc1F)N1CCCC1c1nnc2n1CCCCC2 (centres undefined) | 11.2
CCC(Nc1nc(C(F)(F)F)nc2ccccc12)C(=O)O (centres undefined) | 3.75
CC(=O)N1CCN(C(=O)c2c(Cl)c3ccccc3n2C)CC1 | 12.5
N#Cc1ccc(CNC(=O)NC2CCCN(c3ncccn3)C2)cc1 (centres undefined) | 5.38
CC(OCCCNC(=O)c1cccnc1O)c1ccccc1 (centres undefined) | 4.88
CN(CCNc1cc(N2CCCC2CO)ncn1)Cc1ccccc1 (centres undefined) | 15.7
c1ccc(-c2nc(CN3CCn4c(nnc4C4CC4)C3)no2)cc1 | -3.47

Compound | cytotoxicity at 10 µM [%]
CN1CCN(C(=O)C2CCCN2c2ncnc3ccsc23)CC1 (centres undefined) | 9.19
COc1cc(C)nc(N2CCN(C(C)c3nc(C4CC4)no3)CC2)n1 (centres undefined) | 1.46
O=C(NCCNC(=O)c1ccc(Br)cc1)c1ccc(O)cc1 | -0.988
Cc1cc(C(=O)N2CCCC(N3CCNC3=O)C2)nn1C(C)(C)C (centres undefined) | -1.44
CCOc1ccc(C(=O)N(C)C)cc1NC(=O)c1ccsc1 | -0.12
O=C(C1CCCOC1)N1CCCc2ccccc21 (centres undefined) | 10.1
O=C(CN1CCS(=O)(=O)CC1)NCc1cccc(Br)c1 | 6.32
C[S+]([O-])c1nncn1CCc1ccccc1 (centres undefined) | -12.6
Cc1ccc(N(C)C2CCN(C(=O)c3n[nH]c4c3CCC4)CC2)nn1 | 8
Cc1ccc(Br)cc1C(=O)Nc1cc(C(N)=O)n(C)c1 | 1.41
CN(C)CC1CN(Cc2c(Cl)ccc3cccnc23)CCO1 (centres undefined) | 4.2
c1cc(CN2CCCC2)ccc1CNc1cncc2nnnn12 | 3.99
O=S(=O)(NC1CCC2(CC1)OCCO2)c1cccc(Br)c1 | -5.65
COCCNC(=O)N1CC(Cc2ccccc2F)C1 | -6.4
Cc1csc(NC(=O)NCCCN2CCC(C(N)=O)CC2)n1 | 2.48
CCC(C)NS(=O)(=O)Cc1cccc(NC(=O)C2=CCCC2)c1 (centres undefined) | -0.217
CC(C)(C)OC(=O)N1CCN(S(=O)(=O)CCCC#N)C2(CCCCC2)C1 | -6.1
Cc1noc2ncc(S(=O)(=O)Nc3cc(C(C)(C)C)n[nH]3)cc12 | 3.26
CCS(=O)(=O)CCNC(=O)NCc1ccccc1-n1cccn1 | 4.87
CCOc1ccc(C#N)cc1NC(=O)N1CCCC(NC(=O)CC)C1 (centres undefined) | 0.711
O=C(CCc1ccccc1)Nc1ncccc1OC(F)F | -3.45
CSC(C)C(=O)NCCCc1cc(N)n(-c2ccccc2)n1 (centres undefined) | 3.25

Compound | cytotoxicity at 10 µM [%]
O=C(CCCn1cncn1)NC1(c2ccccc2)CCC1 | -11.5
Cc1cccc(N2CCN(C(=O)CN3CCN(CCO)CC3)CC2)c1 | -15.5
CC(C)Cc1cc(C(=O)NCc2nnc[nH]2)[nH]n1 | -2.95
CO[C@H]1C[C@@H](O)C12CCN(C(=O)NCc1ccco1)CC2 | -2.04
Nc1nccc(-c2cccc3ccnn23)n1 | -3.81
COc1ccccc1-c1ncc(CN2CCCC(CCC(N)=O)C2)s1 (centres undefined) | -6.34
CC(C)(C)c1ncc(C(=O)N2CCN(C(=O)c3ccc[nH]3)CC2)c(O)n1 | -6.74
CCN(CCOc1ccc(F)cc1)C(=O)c1ccncc1Cl | -3.35
COc1cccc2c1OCC(CNC(=O)Cc1csc(C(C)=O)c1)C2 (centres undefined) | -146
Cc1ccc(C#N)c(N2CCC3(CCCN(C4CCOCC4)C3=O)C2)n1 (centres undefined) | -125
CC(C)Oc1cc(N2CC[C@@H](N3CCOCC3)[C@H](O)C2)nc(N)n1 | -2.32
CCn1c(C2CCCN(Cc3ccc4ccccc4n3)C2)nn(C)c1=O (centres undefined) | 0.687
CCCn1ncc(C(=O)N2CCN(C3Cc4ccccc4C3)CC2)c1C | -139
O=C(C1CC1)N1CCCN(c2ncnc3c2CCNCC3)CC1 | 5.52
O=C(N[C@@H]1CCCNC1)C1(Oc2ccc(Cl)cc2)CCNCC1 | -4.73
O=C(O)CNc1cc(-c2cc(C(=O)NC3CC3)ccn2)c2cc[nH]c2n1 | -5.2
CN(CC(C)(C)C)c1ccc(C(=O)NCCCc2ccccn2)cn1 | -49.1
CCC1CN(C(=O)c2cccnc2O)CCC(=O)N1Cc1ccccc1 (centres undefined) | 3.65
CC1(C(=O)NCc2cccnc2Oc2ccc(F)cc2F)CCCNC1 (centres undefined) | -5.68
Cc1ccc([C@@H]2CN(C(=O)c3ccc[nH]3)C[C@H]2NC(=O)C2CC2)cc1 | -21.5
COc1c(C2CCCN2C(=O)c2csc(C3CC3)n2)c(C)nn1C (centres undefined) | 4.53
CC(C)c1cc(NC(=O)c2ccncc2)[nH]n1 | -0.396

Compound | cytotoxicity at 10 µM [%]
COc1ccc(C(=O)N(C)Cc2c(C)noc2C)cn1 | -12.9
O=C(NCCn1nc2ccccn2c1=O)c1sccc1-c1ccccc1 | -12.7
CCn1ccnc1CN1CCCN(C(=O)c2cnn(C)c2)CC1 | -7.25
Cc1cc(C)c(CNC(=O)N2CCN(c3ccncc3)CC2)c(=O)[nH]1 | -3.57
Cc1ccccc1C(=O)Nc1cnn(CCN2CCOCC2)c1 | -11.7
CCOCCN1CCN(CC(=O)N2CCC2)CC1CC (centres undefined) | -2.15
c1ccc(-c2noc(CN3CCOC(Cn4cccn4)C3)n2)nc1 (centres undefined) | -15
C[C@@H](NC(=O)c1cccs1)c1onc(-c2cccnc2)c1C(=O)O | 6.09
Cc1nc(Nc2cnccn2)cc(C2CN(C(C)C)C2)n1 | -27.1
CN(C)CCN1CCCC12CCN(C(=O)c1ccco1)CC2 | 1.49
Cc1ccc(CN2C[C@@H]3[C@@H](C(=O)NCC4CC4)CCS(=O)(=O)[C@@H]3C2)cc1 | -4
Cn1cc(CN2CC[C@H]3O[C@H](C(=O)NCc4ccco4)CC[C@H]32)cn1 | -1.85
CCO[C@H]1CO[C@@]2(CCN(Cc3ccc4c(c3)OCO4)C2)C1 | 0.493
Cc1nn(C)c(N(C)C)c1CNC1CCc2c(F)cccc21 (centres undefined) | -5.87
COc1ccc(CN2C[C@@H](OCc3csc(C)n3)[C@H]3COC[C@H]32)cc1 | -17.3
CC(NCc1cccc(C#N)c1)c1ccccn1 (centres undefined) | -9.61
CC(C)[C@H](N)C(=O)N1CCSc2ccccc2C1 | -5.53
CCOCC1CN(Cc2cccnc2)Cc2nn(C)cc21 (centres undefined) | -81.6
Cc1noc(C)c1CN1CCOC2(CCCN(c3ncccn3)C2)C1 (centres undefined) | 8.27
Cc1cc(C)c(CNCC(O)c2ccc(F)c(F)c2)c(C)c1 (centres undefined) | 6.59
Cc1ccc(-n2cc3[nH]c(=O)[nH]n3c2=O)cc1 | 1.22
